Measured values published in ChEMBL document CHEMBL1143736, “Synthesis and antimycobacterial activity of 4-(5-substituted-1,3,4-oxadiazol-2-yl)pyridines” (Bioorg Med Chem, 2007).
pIC50: −log10 of the molar value. In brackets after ≈: the same amount, converted by molar mass.

How the values were obtained:
[1] = tested on: Mycobacterium tuberculosis; test: Antimycobacterial activity against drug-sensitive Mycobacterium tuberculosis CIBIN 687 isolates; type: functional
Summary of the method: (§1)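 Modified microplate Alamar Blue assay (MABA). Inoculum came from a log-phase culture matched to McFarland 1, diluted 1:50 in Middlebrook 7H9 to 6 × 10^6 CFU/mL, and prepared just before inoculation.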

[2] = tested on: Mycobacterium tuberculosis; test: Antimycobacterial activity against drug-sensitive Mycobacterium tuberculosis CIBIN 650 isolates; type: functional; summary of the method: as §1
[3] = tested on: Mycobacterium tuberculosis; test: Antimycobacterial activity against Mycobacterium tuberculosis H37Rv; type: functional; summary of the method: as §1
Vero = test: Cytotoxicity against Vero cells; type: cell-based; details: Chlorocebus sabaeus
Summary of the method: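 Vero cells in DMEM with 10% FBS (1.5 × 10^5 cells/mL) grown 24 h at 36.5 °C, 5% CO2; medium renewed, compounds (DMSO stocks) added in triplicate at 100–0.390 µg/mL by two-fold serial dilution, 24 h. Cells trypsinized, trypan blue stained, 100 counted for % dead, corrected against untreated controls (2.5% DMSO); IC50 by probit; three independent experiments, mean ± SE.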

[4] = Toxicity against adherent human PBMC; type: cell-based
Summary of the method: (§2)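 PBMC from one healthy volunteer, isolated at room temperature, in RPMI 1640 + 10% FBS at 1 × 10^6 cells/mL; compounds tested in quintuplicate, 24 h. Non-adherent cells taken with supernatant, adherent cells recovered with trypsin–EDTA, each fraction pelleted (600g, 5 min) and read separately; IC50 per fraction.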

PBMC = test: Survival of adherent human PBMC at 100 ug/mL; type: functional; details: read-out: Survival
Summary of the method: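 PBMC came from one healthy volunteer, isolated at room temperature, and were plated at 1 × 10^6 cells/mL in RPMI 1640 + 10% FBS. Compound was added in quintuplicate and incubated 24 h. Both fractions were pelleted at 600g for 5 min.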

[5] = Toxicity against non-adherent human PBMC; type: cell-based; summary of the method: as §2

SMILES | MIC [1] | MIC [2] | MIC [3] | pIC50 (Vero) | IC50 [4] | viability at 100 µg/mL (PBMC) | IC50 [5]
O=[N+]([O-])c1ccc(-c2nnc(-c3ccncc3)o2)cc1 | 29.9 µM (≈ 8.01 µg/mL) | 29.9 µM (≈ 8.01 µg/mL) | 29.9 µM (≈ 8.01 µg/mL) |  |  |  | 
Cc1nnc(-c2ccncc2)o1 | 6.21 µM (≈ 1 µg/mL) | 49.7 µM (≈ 8.01 µg/mL) | 49.7 µM (≈ 8.01 µg/mL) |  |  |  | 
c1ccc(-c2nnc(-c3ccncc3)o2)cc1 | 4.48 µM (≈ 1 µg/mL) | 8.97 µM (≈ 2 µg/mL) | 8.97 µM (≈ 2 µg/mL) | 4.17 |  |  | 
CN[C@@H]1[C@H](O[C@H]2[C@H](O[C@H]3[C@H](O)[C@@H](O)[C@H](N=C(N)N)[C@@H](O)[C@@H]3N=C(N)N)O[C@@H](C)[C@]2(O)C=O)O[C@@H](CO)[C@H](O)[C@H]1O (stereo in doubt) [STREPTOMYCIN] |  | 0.1 µM (≈ 0.0582 µg/mL) | 0.86 µM (≈ 0.5 µg/mL) | < 4.00 |  |  | 
FC(F)(F)c1nnc(-c2ccncc2)o1 | 37.2 µM (≈ 8.01 µg/mL) | 37.2 µM (≈ 8.01 µg/mL) | 37.2 µM (≈ 8.01 µg/mL) |  |  |  | 
COc1cc(-c2nnc(-c3ccncc3)o2)cc(OC)c1OC | 3.53 µM (≈ 1.11 µg/mL) | 7.06 µM (≈ 2.21 µg/mL) | 14.1 µM (≈ 4.42 µg/mL) | 3.60 |  |  | 
ClCc1nnc(-c2ccncc2)o1 | 41 µM (≈ 8.03 µg/mL) | 41 µM (≈ 8.03 µg/mL) | 41 µM (≈ 8.03 µg/mL) | 4.19 |  |  | 
O=[N+]([O-])c1cc(-c2nnc(-c3ccncc3)o2)cc([N+](=O)[O-])c1 | 6.39 µM (≈ 2 µg/mL) | 25.5 µM (≈ 8 µg/mL) | 25.5 µM (≈ 8 µg/mL) | 4.11 |  |  | 
CC[C@@H](CO)NCCN[C@@H](CC)CO [ETHAMBUTOL] |  |  | 9.8 µM (≈ 2 µg/mL) | < 4.00 |  |  | 
NNC(=O)c1ccncc1 [ISONIAZID] | 0.91 µM (≈ 0.125 µg/mL) | 0.91 µM (≈ 0.125 µg/mL) | 0.44 µM (≈ 0.0603 µg/mL) | 4.40 | > 100 µg/mL | > 95% | 87.1 µg/mL (≈ 635 µM)
O=[N+]([O-])c1ccccc1-c1nnc(-c2ccncc2)o1 | 3.73 µM (≈ 1 µg/mL) | 7.46 µM (≈ 2 µg/mL) | 7.46 µM (≈ 2 µg/mL) | 4.49 |  |  | 
CCCCCCCCCCCCCCCc1nnc(-c2ccncc2)o1 | 0.7 µM (≈ 0.25 µg/mL) | 0.09 µM (≈ 0.0322 µg/mL) | 0.35 µM (≈ 0.125 µg/mL) | 4.02 | 125 µg/mL (≈ 350 µM) |  | 15.8 µg/mL (≈ 44.3 µM)
CO[C@H]1/C=C/O[C@@]2(C)Oc3c(C)c(O)c4c(O)c(c(/C=N/N5CCN(C)CC5)c(O)c4c3C2=O)NC(=O)/C(C)=C\C=C\[C@H](C)[C@H](O)[C@@H](C)[C@@H](O)[C@@H](C)[C@H](OC(C)=O)[C@@H]1C [RIFAMPIN] |  |  | 0.07 µM (≈ 0.0576 µg/mL) | < 4.00 |  |  | 
CN(C)c1ccc(-c2nnc(-c3ccncc3)o2)cc1 | 3.76 µM (≈ 1 µg/mL) | 30 µM (≈ 8 µg/mL) | 3.76 µM (≈ 1 µg/mL) | 4.30 |  |  | 
c1cc(-c2nnc(-c3ccncc3)o2)ccn1 | 4.46 µM (≈ 1 µg/mL) | 8.93 µM (≈ 2 µg/mL) | 8.93 µM (≈ 2 µg/mL) | 4.03 |  |  | 
CCCCCCCCCCCCCCCCCc1nnc(-c2ccncc2)o1 | 0.65 µM (≈ 0.251 µg/mL) | 0.16 µM (≈ 0.0617 µg/mL) | 0.65 µM (≈ 0.251 µg/mL) | 4.06 | 312 µg/mL (≈ 810 µM) |  | 45.4 µg/mL (≈ 118 µM)
